From PubChem BioAssay
NALP1 inh: NALP1 inflammasome inhibitors in reconstituted yeast, colorimetric, S. cerevisiae, triplicate retest; S. cerevisiae NALP1/ASC/caspase-1 growth, X-gal OD620, 72 h; inhibition, % at 10 µM; actives 0.61% (n = 280,000); AID 2071, 2009; in the data active means inhibition mostly above about 24%, no sharp cut-off; inactive means mostly below about 32%
L major viab: Leishmania major promastigote growth inhibition, primary screen; Leishmania major promastigotes, resazurin fluorescence viability; inhibition, % at 10 µM; actives 9% (n = 200,000); in the data active means inhibition above about 50%;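 further: promastigotes grown with compound for 44 hours at 28 °C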
T cruzi repl: inhibitors of intracellular T. cruzi growth, primary screen, luminescence, NIH3T3 host cells; T. cruzi beta-gal in NIH3T3, 90 h; inhibition, % (test concentration not listed); actives 1.4% (n = 300,000);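 active means mean inhibition across valid replicates above about 55%, limit read from the data; inconclusive means mean below that limit but half or more replicates reach it; inactive means mean below it, under half of replicates reach it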;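 further: signal also drops with host cell toxicity which is not excluded here; 0% = plate median of DMSO wells and 100% = zero luminescence signal; higher percent means less beta-gal luminescence so fewer parasites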
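Test system: β-gal T. cruzi (Tulahuen C4) inside NIH/3T3 cells / Quantity: 5,000 cells/well / Measured by: luminescence from GalScreen with 0.05% NP40, read after 60 min / Medium: DMEM plus 2% FBS / Measure: parasite load inhibition, % / Reagent: Tulahuen C4 trypomastigotes, 5000/well / Schedule: co-culture of at least 90 h after 3 h attachment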
PolyA inhibitor: polyadenylation inhibitors in yeast reporter cells, primary screen, luminescence, S. cerevisiae | activity score, % at 12 µM | S. cerevisiae SKY197-pL101 polyadenylation reporter, beta-gal luminescence; efflux-impaired pdr1/pdr3 knockout yeast; score 100 = 6 SD above DMSO | AID 1875, 2009 | actives 0.02% (n = 300,000);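 active means lowest replicate activity score at least 50, where 100 means six control SD above control mean; inconclusive means lowest score under 50 but half or more replicates reach 50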;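 further: yeast exposed to compound for 9 h at 30 °C; higher score means more reporter readthrough which indicates perturbed polyadenylation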
Calb FLC: C. albicans growth inhibition with fluconazole, primary screen, CaCi-2 strain, Alamar Blue fluorescence. growth inhibition, % (no concentration beside the values). actives 0.57% (n = 300,000). C. albicans CaCi-2 + fluconazole, 48 h;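 active means growth inhibition above about 58% in most replicates, limit read from the data, passing the limit was not always enough; inconclusive means exactly half the replicates above a set limit; inactive means most replicates below a set limit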;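 further: all wells also contain fluconazole at 8 µg/ml as a sub-toxic cotreatment; 0% = median of DMSO wells and 100% = median of geldanamycin control wells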
NALP3 yeast inh: NALP3 inflammasome inhibitors in reconstituted yeast, primary screen, luminescence, uHTS | Yeast reconstituted NLRP3/ASC/caspase-1, beta-gal luminescence, 24 h | inhibition, % at 10 µM | actives 0.39% (n = 330,000);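 active means inhibition of 50% or more; inactive means inhibition below 50%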;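 further: plate controls were induced DMSO wells for no effect and uninduced yeast grown without galactose for full effect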
The depositor's hits bear a star; ? = inconclusive; · = no result given. This excerpt belongs to a sample that is enriched for hits.

SMILES	NALP1 inh	L major viab	T cruzi repl	PolyA inhibitor	Calb FLC	NALP3 yeast inh
COc1ccc(-c2cc(C(F)F)n3ncc(C(=O)Nc4cccc(S(=O)(=O)N5CCOCC5)c4)c3n2)cc1	9	65*	54	-3	16	9
Nc1cccc(CP(=O)(c2ccccc2)c2ccccc2)c1	·	·	·	·	·	13
CCCSc1ccc(-c2nn(-c3ccccc3)cc2/C=C(/C#N)C(=O)NCCCOC)cc1	24	86*	24	6	1	4
COc1cc(C(=O)Oc2ccccc2/C=N/NC(=O)c2ccc(Cl)cc2)cc(OC)c1OC	29	93*	67*	0	34	13
C/C(=N\Nc1nc(C(C)(C)C)cs1)c1ccccc1	·	·	73*	2	-19	30
Cc1ccc(N=Cc2cc(Cc3ccccc3Cl)cc([N+](=O)[O-])c2O)c(O)c1	7	73*	-2	-33	109*	20
Cc1ccc(Nc2nc(N)nc(CN3CCc4ccccc4C3)n2)cc1	23	18	-13	-3	?	2
COc1ccccc1C(CCN(Cc1ccccc1)C(C)=O)c1ccco1 (configuration not stated)	·	·	5	-15	2	-3
CN(C)CCCN(C(=O)c1ccc([N+](=O)[O-])s1)c1nc2cc3c(cc2s1)OCCO3	22	·	33	14	-6	28
Cc1ccc(Cn2nc(C)c(NC(=O)CCCn3nc([N+](=O)[O-])c(Cl)c3C)c2C)cc1	40	8	39	9	26	-3
CC(=O)c1c(C)n(-c2ccccc2Br)c2ccc(O)cc12	22	·	-21	7	-2	11
CN1CCN(c2ccc(Cl)cc2NC(=O)c2ccc(S(=O)(=O)N3CCCCCC3)cc2)CC1	31	88*	34	2	16	6
COc1c(Cl)cc(Cl)cc1C(=O)Nc1ccc(NC(C)=O)cc1	12	60*	-9	13	-22	35
O=C(Nc1ccc2c(c1)OCCO2)c1cc2sccc2n1Cc1ccc(F)cc1	6	97*	33	-11	1	19
CCN1CCN(CCC(=O)Nc2ccc(Br)c(C)c2)CC1	-5	·	?	15	-7	6
COc1ccc2c(c1)CCC1=C2NC(=S)NC1c1ccc(N(C)C)cc1 (configuration not stated)	0	90*	66*	2	4	14
COc1ccc(C(=O)NNC(=S)NC(=O)c2cccnc2)cc1	-1	12	-10	14	28	19
CSCCC(NC(=O)c1ccc([N+](=O)[O-])cc1Cl)C(=O)OCC(=O)NC1CCCC(C)C1C (configuration not stated)	41	60*	-8	17	-1	-4
CCC(CC)N=C1NS(=O)(=O)c2cc([N+](=O)[O-])ccc21	1	99*	?	7	-4	27
CCCC(=O)Nc1ccc(NC(=O)c2ccco2)c(OC)c1	39	1	-6	3	-8	23
O=C(Nc1ccc(NC(=S)NC(=O)c2ccccc2F)cc1)c1cccs1	4	96*	33	3	60	17
CCCC12CN3CC(C)(CN(C1)C3c1ccc([N+](=O)[O-])o1)C2=O (configuration not stated)	-7	·	17	-22	-10	14
CC(C)(C)C1CCC(C(=O)OCC(=O)c2ccc[nH]2)CC1 (configuration not stated)	41	57*	4	4	-2	15
CON(c1nc(N(C)C)nc(N(C)C)n1)S(=O)(=O)c1ccccc1Cl	-1	65*	6	-5	-12	25
Cc1ccc(-n2c(N)c(C(=O)Nc3c(C)n(C)n(-c4ccccc4)c3=O)c3nc4ccccc4nc32)cc1C	35	79*	8	5	-3	23
SMILES	NALP1 inh	L major viab	T cruzi repl	PolyA inhibitor	Calb FLC	NALP3 yeast inh
O=C(c1ccc(-c2ccc([N+](=O)[O-])cc2)o1)N1CCCCC1	5	100*	-8	-2	-11	-18
Cc1cc(C)cc(N=c2c([N+](=O)[O-])nn(-c3ccc(Cl)cc3)n2O)c1	-3	95*	59*	-9	26	-18
O=S(=O)(Cc1ccccc1)N1CCC(N2CCN(c3ccccc3)CC2)CC1	-1	98*	11	11	-3	32
COc1cccc(N2CCN(CC(=O)N3CCN(S(=O)(=O)c4ccc(Cl)cc4)CC3)CC2)c1	·	·	·	·	·	16
COc1ccc(C(=O)Nc2ncccc2C)cc1S(=O)(=O)N1CCCc2ccccc21	·	·	19	-6	-3	23
C/C(=N\NC(=O)Cc1c[nH]c2ccccc12)c1ccc2ccccc2c1	-23	55*	-15	-11	-9	9
CC(C)(C)c1nc2cc(Cl)c([N+](=O)[O-])cc2o1	-9	-8	-3	2	61	8
C=CCC1(C#N)C(SC)=NC2=C(C(=O)CC(C)(C)C2)C1c1ccc(Br)cc1 (configuration not stated)	8	21	32	-13	8	14
Nc1nonc1-n1nnc(C(=O)N/N=C/c2cc(Cl)ccc2O)c1CN1CCCCCC1	·	·	56*	2	101*	9
CCOC(=O)C1(Cc2ccccc2)CCN(Cc2cccn2-c2nccs2)CC1	-7	7	7	31	-4	8
Cc1cc(Nc2cccc([N+](=O)[O-])c2)n2c(nc3ccccc32)c1C#N	29	15	76*	20	12	15
CCN1C(=O)C(C(=O)c2ccccc2)SC1=S (configuration not stated)	-2	-8	12	-27	?	18
COc1ccc(OCCCC(=O)Nc2nc(-c3ccccn3)cs2)cc1	-8	100*	62*	1	4	27
CCOC(=O)c1cc(-c2ccc(Cl)s2)[nH]n1	44*	·	7	-9	1	-11
Cc1cc(C(C)(C)C)oc1C(=O)N(CC(=O)NC1CCCC1)c1c(C)cccc1C	23	24	32	-1	11	6
COc1cc(CNCCO)ccc1OCCc1ccccc1	5	·	29	10	-4	19
c1ccc(-c2nc(NCc3cccnc3)c3oc4ccccc4c3n2)cc1	16	88*	56*	-31	8	19
O=c1[nH]c2ccc(S(=O)(=O)Nc3ccc(Cl)cc3)cc2[nH]1	12	·	-19	7	4	16
CN(C(=O)c1ccc(NC(=O)C2CCCN(C(=O)OC(C)(C)C)C2)cc1)C1CC1 (configuration not stated)	·	·	·	·	·	6
Cc1ccc(/C=N/NC(=O)CN2CCN(S(=O)(=O)c3ccc(Br)cc3)CC2)s1	4	2	-17	5	-2	10
CC1CCCCN1C(=O)CCS(=O)(=O)c1cccc2nonc12 (configuration not stated)	0	0	10	20	-4	1
